According to ChEMBL document CHEMBL1122207, “Antitumor agents. 2. Bisguanylhydrazones of anthracene-9,10-dicarboxaldehydes” (1982):

Legend:
Assay type in all cases: functional
Mus musculus [1] = organism: Mus musculus; assay: Cures is the number of survivors of the total treated animals(12 mice) with P-388 leukemia, at 30 days.
Procedure, shortened: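 BDF1 or CDF1 mice given 10^6 ascitic P-388 leukemia cells ip, then treated ip on days 1, 5 and 9. Cures are survivors over total treated at 30 days.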

Mus musculus [2] = organism: Mus musculus; assay: Cures is the number of survivors of the total treated mice (6) with advanced L-1210 leukemia, at 30 days.
Procedure, shortened: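 Advanced L-1210 leukemia, with ip treatment on days 5, 9 and 13 relative to tumor inoculation.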

Mus musculus [3] = organism: Mus musculus; assay: Cures is the number of survivors of the total treated mice (10) with B-16 melanoma, at 60 days.
Procedure, shortened: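 BDF1 mice were implanted ip with a homogenate from 0.05 g of B-16 melanoma and dosed ip on days 1-9. Cures are survivors over total at 60 days.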

Mus musculus [4] = assay: Percent increase in median life span of BDF1 mice with B-16 melanoma at dose 6.2 mg/kg administered intraperitoneally; 1-9 days of ip treatment relative to tumor inoculation; settings: BDF1, B16, ip, route intraperitoneal
Procedure, shortened: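 BDF1 mice were implanted ip with a homogenate from 0.05 g of B-16 melanoma. Ip dosing ran on days 1-9, starting 24 h after implant, in dose-response studies following NCI protocols. The read-out was percent increase in life span (ILS). T/C ≥125% was taken as significant.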

Mus musculus [5] = assay: Percent increase in median life span of BDF1 mice with P-388 leukemia at dose 12.5 mg/kg administered intraperitoneally; Range is 100-120% 1, 5, 9 days of ip treatment relative to tumor inoculation; settings: BDF1, P388, ip, 216 h, route intraperitoneal
Procedure, shortened: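 BDF1 or CDF1 mice given 10^6 ascitic leukemia cells ip, then dosed ip on days 1, 5 and 9. Read-out is percent increase in life span versus untreated controls. Cures were scored as survivors/total at 30 days; when cures reached 50% or more, the run was extended until a specific ILS could be calculated. T/C ≥125% counted as significant.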

Mus musculus [6] = assay: Percent increase in median life span of BDF1 mice with advanced L-1210 leukemia at dose 12.5 mg/kg administered intraperitoneally; treatment day +2 iv; settings: L1210

## CC1(C)CNC(N/N=C/c2c3ccccc3c(/C=N/NC3=NCC(C)(C)N3)c3ccccc23)=N1.Cl.Cl
Mus musculus [1]
  Cures: 0
Mus musculus [2]
  Cures: 0
Mus musculus [3]
  Cures: 5
Mus musculus [4]
  ILS at 6.2 mg/kg: > 248%
Mus musculus [5]
  ILS at 12.5 mg/kg: 100%
Mus musculus [6]
  ILS at 12.5 mg/kg: 28%
